{"source": "ChEMBL document CHEMBL3616378", "about": "(J Med Chem, 2015)", "key": {"[1]": {"molecular_target": "T1, Metabotropic glutamate receptor 2 (Homo sapiens, UniProt Q14416)", "T1 sequence (Q14416 whole entry)": "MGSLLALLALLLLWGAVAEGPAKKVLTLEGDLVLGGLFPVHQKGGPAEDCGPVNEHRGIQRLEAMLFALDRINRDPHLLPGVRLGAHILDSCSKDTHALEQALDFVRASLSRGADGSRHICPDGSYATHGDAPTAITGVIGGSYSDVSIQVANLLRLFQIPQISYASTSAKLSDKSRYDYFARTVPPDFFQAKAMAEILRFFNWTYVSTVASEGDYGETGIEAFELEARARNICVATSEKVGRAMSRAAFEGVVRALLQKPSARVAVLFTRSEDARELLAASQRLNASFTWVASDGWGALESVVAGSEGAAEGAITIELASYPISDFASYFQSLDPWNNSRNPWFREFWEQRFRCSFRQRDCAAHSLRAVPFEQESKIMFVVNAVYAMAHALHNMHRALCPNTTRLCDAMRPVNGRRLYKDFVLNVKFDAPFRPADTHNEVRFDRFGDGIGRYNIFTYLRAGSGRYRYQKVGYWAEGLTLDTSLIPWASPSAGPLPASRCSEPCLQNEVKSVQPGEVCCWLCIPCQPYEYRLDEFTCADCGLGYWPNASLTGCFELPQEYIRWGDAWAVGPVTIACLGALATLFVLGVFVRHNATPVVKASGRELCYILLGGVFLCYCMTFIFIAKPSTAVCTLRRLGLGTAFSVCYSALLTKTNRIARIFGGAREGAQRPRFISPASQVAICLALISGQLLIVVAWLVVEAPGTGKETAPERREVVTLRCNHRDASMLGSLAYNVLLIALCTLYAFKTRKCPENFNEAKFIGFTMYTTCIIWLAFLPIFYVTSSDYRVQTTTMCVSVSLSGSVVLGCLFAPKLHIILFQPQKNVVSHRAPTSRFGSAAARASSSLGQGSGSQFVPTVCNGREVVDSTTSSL", "assay": "Displacement of [3H]-459477 from human recombinant mGlu2 receptor expressed in AV12 cells after 90 mins by liquid scintillation counting", "format": "cell-based"}, "[2]": {"assay": "Bioavailability in Sprague-Dawley rat at 1 mg/kg, ip", "format": "ADME, organism-based", "details": "in vivo", "how_it_was_run": "(§1)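 Fasted male Sprague–Dawley rats (~250 g) received a single dose of compound dissolved in water and adjusted to pH 7–7.5 with NaOH, given iv, by oral gavage or ip. Serial blood samples (11–12 per rat) were drawn from a jugular vein catheter into EDTA and kept frozen. Plasma was mixed with methanol:water (1:1) containing an analogue internal standard for analysis. Mean plasma parameters are reported.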"}, "[3]": {"molecular_target": "Metabotropic glutamate receptor 5 (Homo sapiens, UniProt P41594)", "sequence (P41594 whole entry)": "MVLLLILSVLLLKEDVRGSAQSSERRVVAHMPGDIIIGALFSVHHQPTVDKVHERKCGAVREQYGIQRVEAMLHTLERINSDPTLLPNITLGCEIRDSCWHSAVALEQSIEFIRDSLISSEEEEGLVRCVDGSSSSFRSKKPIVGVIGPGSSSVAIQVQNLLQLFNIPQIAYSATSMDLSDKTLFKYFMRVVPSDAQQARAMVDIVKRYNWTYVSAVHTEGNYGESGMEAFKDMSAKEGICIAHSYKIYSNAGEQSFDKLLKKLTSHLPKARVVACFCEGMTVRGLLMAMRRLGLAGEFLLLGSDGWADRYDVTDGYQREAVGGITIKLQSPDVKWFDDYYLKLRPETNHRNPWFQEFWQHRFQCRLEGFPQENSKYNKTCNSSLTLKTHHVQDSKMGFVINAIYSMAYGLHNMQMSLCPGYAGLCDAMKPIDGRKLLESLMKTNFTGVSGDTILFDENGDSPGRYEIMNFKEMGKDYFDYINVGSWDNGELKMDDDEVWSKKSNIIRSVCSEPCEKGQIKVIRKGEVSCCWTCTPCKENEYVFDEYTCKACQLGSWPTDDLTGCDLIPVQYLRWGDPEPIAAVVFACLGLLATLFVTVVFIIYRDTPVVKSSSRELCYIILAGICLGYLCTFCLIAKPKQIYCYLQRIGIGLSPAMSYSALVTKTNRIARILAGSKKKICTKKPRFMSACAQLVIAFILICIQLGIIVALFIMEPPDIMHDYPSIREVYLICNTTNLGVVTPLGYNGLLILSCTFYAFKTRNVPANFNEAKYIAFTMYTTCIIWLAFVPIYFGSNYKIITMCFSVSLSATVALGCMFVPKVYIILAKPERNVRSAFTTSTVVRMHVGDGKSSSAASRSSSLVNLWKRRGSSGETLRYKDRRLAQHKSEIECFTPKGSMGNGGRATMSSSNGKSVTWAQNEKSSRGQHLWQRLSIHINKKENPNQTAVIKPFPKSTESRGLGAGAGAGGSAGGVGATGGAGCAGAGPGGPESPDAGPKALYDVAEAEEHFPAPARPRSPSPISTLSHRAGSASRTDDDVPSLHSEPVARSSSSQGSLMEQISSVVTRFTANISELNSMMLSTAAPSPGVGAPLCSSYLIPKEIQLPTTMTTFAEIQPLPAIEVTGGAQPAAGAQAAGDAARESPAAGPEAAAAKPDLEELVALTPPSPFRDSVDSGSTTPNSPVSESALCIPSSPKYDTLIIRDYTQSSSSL", "assay": "Agonist activity at human recombinant mGlu5 receptor expressed in AV12 cells assessed as stimulation of Ca2+ mobilization after 1 hr by FLIPR assay", "format": "functional, cell-based"}, "[4]": {"assay": "Plasma concentration in Sprague-Dawley rat at 1 mg/kg, ip after 1 hr", "format": "ADME, organism-based", "how_it_was_run": "(§2)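 Separate experiment: single ip doses of 1, 3 and 10 mg/kg to rats, compound in water adjusted to pH 7–7.5 with NaOH; plasma (with csf) sampled at 0.5, 1 and 4 h; mean plasma concentrations ± SEM reported.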"}, "[5]": {"molecular_target": "Metabotropic glutamate receptor 3 (Homo sapiens, UniProt Q14832, Q306L)", "assay": "Agonist activity at human recombinant mGlu3 receptor Q306L mutant expressed in AV12 cells assessed as stimulation of Ca2+ mobilization after 1 hr by FLIPR assay", "format": "functional, cell-based"}, "[6]": {"molecular_target": "Metabotropic glutamate receptor 1 (Homo sapiens, UniProt Q13255)", "assay": "Agonist activity at human recombinant mGlu1 receptor expressed in AV12 cells assessed as stimulation of Ca2+ mobilization after 1 hr by FLIPR assay", "format": "functional, cell-based"}, "[7]": {"assay": "Half life in Sprague-Dawley rat at 10 mg/kg, ip", "format": "ADME, organism-based", "details": "in vivo", "how_it_was_run": "as §1"}, "[8]": {"assay": "Clearance in Sprague-Dawley rat at 1 mg/kg, iv", "format": "ADME, organism-based", "details": "in vivo", "how_it_was_run": "as §1"}, "[9]": {"assay": "Metabolic stability of the compound in mouse hepatocytes assessed as loss of compound at 2 uM", "format": "ADME, cell-based, Hepatocyte", "details": "read-out: Drug degradation", "how_it_was_run": "(§3)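 Hepatocytes from mouse, rat, dog and human; compound tested at 2 µM; percent loss of parent compound measured.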"}, "[10]": {"assay": "Tmax in Sprague-Dawley rat at 10 mg/kg, ip", "format": "ADME, organism-based", "details": "in vivo", "how_it_was_run": "(§4)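 Compound dissolved in water, pH adjusted to 7–7.5 with NaOH; single dose to fasted male Sprague–Dawley rats (~250 g) by oral gavage, intravenous or intraperitoneal route. Serial blood (11–12 samples per rat) from jugular vein catheter into EDTA tubes, centrifuged, frozen; 25 µL plasma mixed with methanol:water (1:1) containing analogue internal standard.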"}, "[11]": {"assay": "Plasma concentration in Sprague-Dawley rat at 3 mg/kg, ip after 1 hr", "format": "ADME, organism-based", "how_it_was_run": "as §2"}, "[12]": {"molecular_target": "Metabotropic glutamate receptor 3 (Homo sapiens, UniProt Q14832)", "assay": "Agonist activity at human recombinant mGlu3 receptor expressed in AV12 cells assessed as inhibition of forskolin-stimulated cAMP production after 1 hr by fluorescence assay", "format": "functional, cell-based"}, "[13]": {"assay": "Metabolic stability of the compound in rat hepatocytes assessed as loss of compound at 2 uM", "format": "ADME, cell-based, Hepatocyte", "details": "read-out: Drug degradation", "how_it_was_run": "as §3"}, "[14]": {"molecular_target": "Metabotropic glutamate receptor 7 (Homo sapiens, UniProt Q14831)", "sequence (Q14831 whole entry)": "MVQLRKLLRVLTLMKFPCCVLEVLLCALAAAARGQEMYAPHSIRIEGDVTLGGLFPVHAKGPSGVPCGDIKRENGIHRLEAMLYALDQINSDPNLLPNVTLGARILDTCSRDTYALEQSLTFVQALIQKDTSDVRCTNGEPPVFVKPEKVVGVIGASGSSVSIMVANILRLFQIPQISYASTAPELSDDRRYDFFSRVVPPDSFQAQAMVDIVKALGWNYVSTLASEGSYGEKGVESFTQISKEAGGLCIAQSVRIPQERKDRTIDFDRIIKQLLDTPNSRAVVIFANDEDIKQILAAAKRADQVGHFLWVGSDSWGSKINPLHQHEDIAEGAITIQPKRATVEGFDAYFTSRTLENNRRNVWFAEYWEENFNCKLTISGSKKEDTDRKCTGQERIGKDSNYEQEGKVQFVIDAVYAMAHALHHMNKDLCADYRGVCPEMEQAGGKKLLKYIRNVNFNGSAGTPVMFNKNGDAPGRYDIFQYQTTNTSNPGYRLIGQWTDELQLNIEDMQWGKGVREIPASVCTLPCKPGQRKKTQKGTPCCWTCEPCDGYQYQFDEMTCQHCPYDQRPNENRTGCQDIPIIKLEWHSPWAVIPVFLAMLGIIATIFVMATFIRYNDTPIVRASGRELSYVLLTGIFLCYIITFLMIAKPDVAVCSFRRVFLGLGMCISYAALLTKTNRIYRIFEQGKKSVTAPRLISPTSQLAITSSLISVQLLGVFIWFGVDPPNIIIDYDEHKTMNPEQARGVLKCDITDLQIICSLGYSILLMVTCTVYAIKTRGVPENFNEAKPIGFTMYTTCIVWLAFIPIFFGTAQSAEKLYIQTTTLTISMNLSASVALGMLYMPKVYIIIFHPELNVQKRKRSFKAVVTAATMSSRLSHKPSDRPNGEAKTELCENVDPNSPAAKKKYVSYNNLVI", "assay": "Agonist activity at human recombinant mGlu7 receptor expressed in AV12 cells assessed as stimulation of Ca2+ mobilization after 1 hr by FLIPR assay", "format": "functional, cell-based"}, "[15]": {"molecular_target": "Metabotropic glutamate receptor 2 (Homo sapiens, UniProt Q14416, E273D/L300Q)", "sequence (Q14416 19-872 E273D/L300Q limits assumed)": "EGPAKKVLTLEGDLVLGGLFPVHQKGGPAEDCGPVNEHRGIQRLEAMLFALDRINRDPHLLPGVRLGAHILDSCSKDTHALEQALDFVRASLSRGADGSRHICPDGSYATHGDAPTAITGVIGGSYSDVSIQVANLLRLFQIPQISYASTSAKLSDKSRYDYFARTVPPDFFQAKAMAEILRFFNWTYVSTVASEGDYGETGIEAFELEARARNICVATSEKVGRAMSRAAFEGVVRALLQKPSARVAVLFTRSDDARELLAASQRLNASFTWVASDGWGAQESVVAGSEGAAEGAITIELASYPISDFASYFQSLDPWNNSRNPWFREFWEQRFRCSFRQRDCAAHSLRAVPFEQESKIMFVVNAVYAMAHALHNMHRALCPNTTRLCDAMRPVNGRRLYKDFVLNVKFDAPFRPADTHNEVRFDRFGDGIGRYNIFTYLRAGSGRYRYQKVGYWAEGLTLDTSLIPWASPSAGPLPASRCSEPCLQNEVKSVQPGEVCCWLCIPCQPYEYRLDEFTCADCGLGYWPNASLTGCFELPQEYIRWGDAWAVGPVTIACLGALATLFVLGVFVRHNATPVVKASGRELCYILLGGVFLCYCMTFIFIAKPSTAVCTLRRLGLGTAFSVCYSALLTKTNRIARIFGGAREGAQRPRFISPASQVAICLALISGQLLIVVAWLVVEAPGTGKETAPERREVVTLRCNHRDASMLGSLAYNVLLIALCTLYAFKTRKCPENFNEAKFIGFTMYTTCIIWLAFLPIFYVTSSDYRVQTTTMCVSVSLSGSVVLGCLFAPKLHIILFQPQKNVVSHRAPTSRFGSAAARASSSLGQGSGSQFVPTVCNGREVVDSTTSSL", "assay": "Agonist activity at human recombinant mGlu2 receptor E273D and L300Q mutant expressed in AV12 cells assessed as stimulation of Ca2+ mobilization after 1 hr by FLIPR assay", "format": "functional, cell-based"}, "[16]": {"assay": "Drug level in Sprague-Dawley rat cerebrospinal fluid at 1 mg/kg, ip after 1 hr", "format": "ADME, organism-based", "details": "read-out: Drug uptake", "how_it_was_run": "(§5)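 Male Sprague–Dawley rats received single ip doses of 1, 3 or 10 mg/kg. Cerebrospinal fluid and plasma levels were determined at 0.5, 1 and 4 h. Mean csf concentration (nM ± SEM) is reported.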"}, "[17]": {"assay": "Tmax in Sprague-Dawley rat at 1 mg/kg, ip", "format": "ADME, organism-based", "details": "in vivo", "how_it_was_run": "as §4"}, "[18]": {"assay": "Plasma concentration in Sprague-Dawley rat at 1 mg/kg, ip after 4 hrs", "format": "ADME, organism-based", "how_it_was_run": "as §2"}, "[19]": {"assay": "AUC (0 to 24 hrs) in Sprague-Dawley rat at 1 mg/kg, iv", "format": "ADME, organism-based", "parameters": "time < 24 hr, dose 1 mg/kg, route intravenous", "details": "in vivo", "how_it_was_run": "as §1"}, "[20]": {"molecular_target": "Metabotropic glutamate receptor 8 (Homo sapiens, UniProt O00222)", "assay": "Antagonist activity at human recombinant mGlu8 receptor expressed in AV12 cells assessed as inhibition of glutamate-stimulated Ca2+ mobilization after 1 hr by FLIPR assay", "format": "functional, cell-based"}, "[21]": {"assay": "Volume of distribution at steady state in Sprague-Dawley rat at 1 mg/kg, iv", "format": "ADME, organism-based", "details": "in vivo, read-out: Vdss", "how_it_was_run": "as §4"}, "[22]": {"assay": "Drug level in Sprague-Dawley rat cerebrospinal fluid at 3 mg/kg, ip after 1 hr", "format": "ADME, organism-based", "details": "read-out: Drug uptake", "how_it_was_run": "as §5"}, "[23]": {"molecular_target": "T1, Metabotropic glutamate receptor 2", "assay": "Agonist activity at human recombinant mGlu2 receptor expressed in AV12 cells assessed as inhibition of forskolin-stimulated cAMP production after 20 min by fluorescence assay"}, "Rattus norvegicus": {"system": "Rattus norvegicus", "assay": "Antipsychosis activity in ip dosed Sprague-Dawley rat assessed as reduction of […] in horizontal ambulations administered 30 mins before PCP challenge measured after 60 mins", "format": "functional"}, "[24]": {"assay": "Cmax in Sprague-Dawley rat at 1 mg/kg, ip", "format": "ADME, organism-based", "parameters": "dose 1 mg/kg, route intraperitoneal", "details": "in vivo", "how_it_was_run": "as §1"}, "[25]": {"assay": "Drug level in Sprague-Dawley rat cerebrospinal fluid at 3 mg/kg, ip after 4 hrs", "format": "ADME, organism-based", "details": "read-out: Drug uptake", "how_it_was_run": "as §5"}, "[26]": {"molecular_target": "Metabotropic glutamate receptor 6 (Homo sapiens, UniProt O15303)", "assay": "Agonist activity at human recombinant mGlu6 receptor expressed in AV12 cells assessed as inhibition of forskolin-stimulated cAMP production after 1 hr by fluorescence assay", "format": "functional, cell-based"}, "[27]": {"assay": "Half life in Sprague-Dawley rat at 5 mg/kg, po", "format": "ADME, organism-based", "details": "in vivo", "how_it_was_run": "as §1"}, "[28]": {"assay": "Plasma concentration in Sprague-Dawley rat at 10 mg/kg, ip after 0.5 hrs", "format": "ADME, organism-based", "how_it_was_run": "as §2"}, "[29]": {"assay": "AUC (0 to 24 hrs) in Sprague-Dawley rat at 3 mg/kg, ip", "format": "ADME, organism-based", "parameters": "time < 24 hr, dose 3 mg/kg, route intraperitoneal", "details": "in vivo", "how_it_was_run": "as §1"}, "[30]": {"molecular_target": "Metabotropic glutamate receptor 4 (Homo sapiens, UniProt Q14833)", "sequence (Q14833 whole entry)": "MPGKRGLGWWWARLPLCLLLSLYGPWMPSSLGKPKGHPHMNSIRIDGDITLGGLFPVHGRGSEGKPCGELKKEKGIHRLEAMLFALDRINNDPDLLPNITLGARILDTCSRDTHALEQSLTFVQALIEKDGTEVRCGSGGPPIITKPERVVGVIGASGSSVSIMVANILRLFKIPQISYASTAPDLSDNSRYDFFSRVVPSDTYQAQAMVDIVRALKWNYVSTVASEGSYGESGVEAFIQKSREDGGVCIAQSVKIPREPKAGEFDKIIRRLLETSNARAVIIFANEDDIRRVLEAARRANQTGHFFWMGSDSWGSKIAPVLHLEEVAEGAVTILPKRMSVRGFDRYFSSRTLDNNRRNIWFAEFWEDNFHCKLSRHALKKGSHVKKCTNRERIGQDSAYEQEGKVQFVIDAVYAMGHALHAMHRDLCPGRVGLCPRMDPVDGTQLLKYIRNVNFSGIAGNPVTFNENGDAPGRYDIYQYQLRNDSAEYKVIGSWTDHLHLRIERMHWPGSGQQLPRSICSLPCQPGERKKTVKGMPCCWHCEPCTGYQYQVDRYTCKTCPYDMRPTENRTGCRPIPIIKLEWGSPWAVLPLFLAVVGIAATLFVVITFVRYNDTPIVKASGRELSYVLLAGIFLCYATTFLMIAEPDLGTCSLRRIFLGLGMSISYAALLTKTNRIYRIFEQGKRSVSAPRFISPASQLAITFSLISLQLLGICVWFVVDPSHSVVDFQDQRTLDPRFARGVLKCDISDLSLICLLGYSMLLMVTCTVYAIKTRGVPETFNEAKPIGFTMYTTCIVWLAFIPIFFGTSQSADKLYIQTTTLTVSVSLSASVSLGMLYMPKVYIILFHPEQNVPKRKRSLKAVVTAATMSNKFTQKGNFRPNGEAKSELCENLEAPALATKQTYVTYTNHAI", "assay": "Agonist activity at human recombinant mGlu4 receptor expressed in AV12 cells assessed as stimulation of Ca2+ mobilization after 1 hr by FLIPR assay", "format": "functional, cell-based"}, "[31]": {"assay": "Drug level in Sprague-Dawley rat cerebrospinal fluid at 10 mg/kg, ip after 0.5 hrs", "format": "ADME, organism-based", "details": "read-out: Drug uptake", "how_it_was_run": "as §5"}, "[32]": {"assay": "Drug level in Sprague-Dawley rat cerebrospinal fluid at 10 mg/kg, ip after 1 hr", "format": "ADME, organism-based", "details": "read-out: Drug uptake", "how_it_was_run": "as §5"}, "[33]": {"assay": "Metabolic stability of the compound in dog hepatocytes assessed as loss of compound at 2 uM", "format": "ADME, cell-based, Canis lupus familiaris, Hepatocyte", "details": "read-out: Drug degradation", "how_it_was_run": "as §3"}, "[34]": {"molecular_target": "Metabotropic glutamate receptor 2 (Homo sapiens, UniProt Q14416, E273D)", "sequence (Q14416 19-872 E273D limits assumed)": "as the sequence (Q14416 19-872 E273D/L300Q limits assumed) above, with Q282L counted along it", "assay": "Agonist activity at human recombinant mGlu2 receptor E273D mutant expressed in AV12 cells assessed as stimulation of Ca2+ mobilization after 1 hr by FLIPR assay", "format": "functional, cell-based"}, "[35]": {"assay": "Bioavailability in Sprague-Dawley rat at 3 mg/kg, ip", "format": "ADME, organism-based", "details": "in vivo", "how_it_was_run": "as §1"}, "[36]": {"assay": "Aqueous solubility of the compound at pH 7.4", "format": "physicochemical"}}}
{"smiles": "N[C@@]1(C(=O)O)C[C@@H](Sc2nc[nH]n2)[C@H]2[C@H](C(=O)O)[C@H]21", "values": [{"measurement": "Ki", "setting": "[1]", "value": 144, "unit": "nM"}, {"measurement": "bioavailability", "setting": "[2]", "value": 122, "unit": "%"}, {"measurement": "EC50", "setting": "[3]", "value": "> 25000", "unit": "nM"}, {"measurement": "concentration at 1 h", "setting": "[4]", "value": 3010, "unit": "nM"}, {"measurement": "EC50", "setting": "[5]", "value": 2830, "unit": "nM"}, {"measurement": "EC50", "setting": "[6]", "value": "> 25000", "unit": "nM"}, {"measurement": "half-life", "setting": "[7]", "value": 5.2, "unit": "h"}, {"measurement": "clearance", "setting": "[8]", "value": 12.3, "unit": "mL/min/kg"}, {"measurement": "metabolised at 2 µM", "setting": "[9]", "value": "< 10", "unit": "%"}, {"measurement": "Tmax", "setting": "[10]", "value": 0.5, "unit": "h"}, {"measurement": "concentration at 1 h", "setting": "[11]", "value": 4980, "unit": "nM"}, {"measurement": "EC50", "setting": "[12]", "value": 129, "unit": "nM"}, {"measurement": "metabolised at 2 µM", "setting": "[13]", "value": "< 10", "unit": "%"}, {"measurement": "EC50", "setting": "[14]", "value": "> 25000", "unit": "nM"}, {"measurement": "EC50", "setting": "[15]", "value": 48.2, "unit": "nM"}, {"measurement": "concentration at 1 h", "setting": "[16]", "value": 39.9, "unit": "nM"}, {"measurement": "Tmax", "setting": "[17]", "value": 0.4, "unit": "h"}, {"measurement": "concentration at 4 h", "setting": "[18]", "value": 314, "unit": "nM"}, {"measurement": "AUC(0-t) at 24 h", "setting": "[19]", "value": 4.91, "unit": "µM·h"}, {"measurement": "IC50", "setting": "[20]", "value": "> 12500", "unit": "nM"}, {"measurement": "Vd", "setting": "[21]", "value": 1.01, "unit": "L/kg"}, {"measurement": "concentration at 1 h", "setting": "[22]", "value": 86.4, "unit": "nM"}, {"measurement": "EC50", "setting": "[23]", "value": 5.6, "unit": "nM"}, {"measurement": "ED50", "setting": "Rattus norvegicus", "value": 1.2, "unit": "mg/kg"}, {"measurement": "Cmax", "setting": "[24]", "value": 4920, "unit": "nM"}, {"measurement": "concentration at 4 h", "setting": "[25]", "value": 27.5, "unit": "nM"}, {"measurement": "EC50", "setting": "[26]", "value": 3450, "unit": "nM"}, {"measurement": "half-life", "setting": "[27]", "value": 3.7, "unit": "h"}, {"measurement": "concentration at 0.5 h", "setting": "[28]", "value": 40100, "unit": "nM"}, {"measurement": "AUC(0-t) at 24 h", "setting": "[29]", "value": 10.8, "unit": "µM·h"}, {"measurement": "EC50", "setting": "[30]", "value": "> 25000", "unit": "nM"}, {"measurement": "concentration at 0.5 h", "setting": "[31]", "value": 235, "unit": "nM"}, {"measurement": "concentration at 1 h", "setting": "[32]", "value": 272, "unit": "nM"}, {"measurement": "metabolised at 2 µM", "setting": "[33]", "value": "< 10", "unit": "%"}, {"measurement": "EC50", "setting": "[34]", "value": 46.3, "unit": "nM"}, {"measurement": "bioavailability", "setting": "[35]", "value": 73, "unit": "%"}, {"measurement": "solubility", "setting": "[36]", "value": "> 100", "unit": "µM"}]}
